Measurements as given in PubChem BioAssay.
Values without a mark were called inactive. Records with an inconclusive call do not appear. Calls of active or inactive are those of the source.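 How the source made its calls, unless noted: active means cell viability at or below a set limit in both duplicate runs, the limit being the all-compound median minus 4 SD (cut at about 23% in these data, passing the limit was not always enough); inconclusive means no clear call, values can overlap the other calls; inactive means the rest.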

Experiments:
[1] = S. cerevisiae growth inhibition in permissive medium (OD615), pilot counter-assay for S. cerevisiae lifespan shortening project, permissive growth control (AID 705;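 active means growth inhibition above 25% in both replicates, a cutoff set 3 SD above the mean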); settings: OD615, 24 h, at 10 µM, hits give high values
Outline: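 System: Engineered DeaD yeast | Buffer or medium: SC raffinose/galactose permissive medium | Doses: 10 µM single dose, 0.25% DMSO | Times: 24 h exposure, 30 °C | Measured by: OD615 turbidity read | Read-out: Yeast growth inhibition indicated by reduced 24 h OD615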

[2] = S. cerevisiae growth inhibition in restrictive medium, OD615, pilot screen, restrictive growth control, yeast lifespan reduction project (AID 706;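 active means growth inhibition above a set limit, 3 SD over mean compound inhibition, in both replicates, cut at about 43% in these data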;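 further: modified DeaD lifespan yeast strain shifted to restrictive glucose medium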); settings: OD615, 48 h, at 10 µM, hits give high values
Outline: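 Assay system: engineered S. cerevisiae DeaD strain; Buffer or medium: CSMM-D glucose medium; Dosing: 10 µM compound, 0.25% DMSO; Times: cell pre-growth 4 h, compound exposure 48 h, 30 °C; Detection: absorbance (optical density) measured at 615 nm.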

[3] = doxorubicin toxicity protection in MRP-1 cells – H69AR cells, CellTiter-Glo, duplicate, MRP-1 activator project, pilot screen (AID 807;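 active means viability increase at or above a cutoff of the median across tested compounds plus 3 SD, cut at about 8.5% in these data, passing the limit was not always enough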;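 further: compound pretreatment 18-22 h then 72 h combined with doxorubicin; 0% = doxorubicin alone and 100% = vehicle without doxorubicin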); settings: H69AR viability with doxorubicin, CellTiter-Glo luminescence; at 10 µM; hits give high values
[4] = viability of HCT116 without oncogenic beta-catenin – human colon tumor cells, pilot screen (AID 823); settings: HCT116 beta-catenin knockout viability, CellTiter-Glo, 60 h; at 10 µM; hits give low values;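 further: 0% = wells killed by 20 µM Hyamine and 100% = untreated DMSO cell wells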
[5] = viability of PTEN-null HCT116 cells – cell-based, HCT116 clonal line, CellTiter-Glo, pilot screen (AID 824;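 active means viability at or below 27.92% in each of two runs, the all-compound median minus 4 SD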;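 further: 0% = 20 µM Hyamine control and 100% = vehicle cell control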); settings: HCT116 PTEN-deleted viability, 60 h, at 10 µM, hits give low values
[6] = RAM pathway blockade in budding yeast – dse1pr::URA3 reporter, 5-FOA selection, pilot screen (AID 869;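 active means inhibition over a set limit, the all-compound mean plus 3 SD, in both replicate runs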;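 further: 0% = DMSO wells with no growth and 100% = 10 µM 1-NA-PP1 with full growth; RAM network block rescues cells from 5-FOA so hits raise OD615 growth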); settings: S. cerevisiae dse1pr::URA3 5-FOA growth, OD615, 2 d; at 10 µM; hits give high values; strain carries analog-sensitive mutant Cbk1 kinase
[7] = RAM signaling pathway blockade in yeast – S. cerevisiae, Pdr1DBD-CYC8 efflux-inhibited sensitized strain, primary screen (AID 1298;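 active means RAM network inhibition above 8.4% in each of two replicates, 3 SD over the compound average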;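 further: 0% = DMSO untreated cells without growth and 100% = 10 µM 1-NA-PP1 full growth; higher means more yeast growth rescued from 5-FOA killing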); settings: S. cerevisiae cbk1-as DSE1-URA3 strain, 5-FOA growth OD615, 2 d; at 50 µM; hits give high values

## CCOC(=O)C(C)n1cnc2sc3c(c2c1=O)CCC3 (stereo unspecified)
[1]
  growth inhibition: -8.5%
[2]
  growth inhibition: -7.75%
[3]
  viability increase: -1.76%
[4]
  viability: 95.7%
[5]
  viability: 99.6%
[6]
  inhibition: 0.575%
[7]
  RAM network inhibition: 1.15%

## COc1ccc(C2C(C(=O)c3cccs3)=C(O)C(=O)N2c2nnc(C)s2)cc1OC (stereo unspecified)
[1]
  growth inhibition: -6.25%
[2]
  growth inhibition: 9.11%
[3]
  viability increase: 1.59%
[4]
  viability: 102%
[5]
  viability: 101%
[6]
  inhibition: 1.33%
[7]
  RAM network inhibition: 2.05%

## O=C(Cn1cc2c(n1)CCCC2)NC1CCCCCC1
[1]
  growth inhibition: 4.4%
[2]
  growth inhibition: 2.47%
[3]
  viability increase: -1.14%
[4]
  viability: 99.2%
[5]
  viability: 93.6%
[6]
  inhibition: 0.485%
[7]
  RAM network inhibition: 2.95%

## O=C(CSc1cn(CCNC(=O)c2ccccc2)c2ccccc12)NCc1ccco1
[1]
  growth inhibition: -4.76%
[2]
  growth inhibition: -10.4%
[3]
  viability increase: -5.29%
[4]
  viability: 84.1%
[5]
  viability: 84.3%
[6]
  inhibition: 0.64%
[7]
  RAM network inhibition: 5.98%

## CCOc1ccc(-c2nc(C#N)c(N3CCN(Cc4ccccc4)CC3)o2)cc1
[1]
  growth inhibition: -4.62%
[2]
  growth inhibition: 8.5%
[3]
  viability increase: -0.05%
[4]
  viability: 78.6%
[5]
  viability: 87.2%
[6]
  inhibition: -0.36%
[7]
  RAM network inhibition: 3.33%

## COc1ccc(C2CC3CC(c4ccccc4)N2O3)cc1 (stereo unspecified)
[1]
  growth inhibition: -3.88%
[2]
  growth inhibition: -2.38%
[3]
  viability increase: -1.22%
[4]
  viability: 89.3%
[5]
  viability: 93.5%
[6]
  inhibition: 2.11%
[7]
  RAM network inhibition: 4.21%

## COC(=O)c1c(C)nc(C)c2c(=O)oc3ccccc3c12
[1]
  growth inhibition: 3.52%
[2]
  growth inhibition: 15.3%
[3]
  viability increase: 0.64%
[4]
  viability: 102%
[5]
  viability: 104%
[6]
  inhibition: 2.04%
[7]
  RAM network inhibition: 1.99%

## Cc1ccc(F)c(NC(=O)C2CCCCC2C(=O)O)c1 (stereo unspecified)
[1]
  growth inhibition: 1.12%
[2]
  growth inhibition: -20.6%
[3]
  viability increase: -2.22%
[4]
  viability: 90.7%
[5]
  viability: 94%
[6]
  inhibition: 0.145%
[7]
  RAM network inhibition: 2.88%

## COc1ccc(C)cc1NC(=O)CN(c1ccccc1F)S(C)(=O)=O
[1]
  growth inhibition: -8.48%
[2]
  growth inhibition: -0.695%
[3]
  viability increase: -1.51%
[4]
  viability: 94.6%
[5]
  viability: 103%
[6]
  inhibition: -0.63%
[7]
  RAM network inhibition: 0.32%

## COc1cccc(CNC(=O)c2ccc(NC(=O)C3CCCO3)cc2)c1 (stereo unspecified)
[1]
  growth inhibition: -23.1%
[2]
  growth inhibition: -16.5%
[3]
  viability increase: 0.53%
[4]
  viability: 95.1%
[5]
  viability: 97.2%
[6]
  inhibition: 1.14%
[7]
  RAM network inhibition: 7.03%

## COc1cccc(C2NC(=O)NC(C)=C2C(=O)Nc2ccc(C)cc2)c1OC (stereo unspecified)
[1]
  growth inhibition: -1.23%
[2]
  growth inhibition: -4.83%
[3]
  viability increase: 0.13%
[4]
  viability: 98.5%
[5]
  viability: 99.7%
[6]
  inhibition: 0.455%
[7]
  RAM network inhibition: 6.12%

## Cn1c(=O)oc2cc(S(=O)(=O)N3CCC(N4CCCCC4)CC3)ccc21
[1]
  growth inhibition: -15.8%
[2]
  growth inhibition: -13.1%
[3]
  viability increase: -1.67%
[4]
  viability: 98.7%
[5]
  viability: 93%
[6]
  inhibition: -0.02%
[7]
  RAM network inhibition: 1.06%

## COc1cccc(-c2nnc(SCC(=O)N3CC(C)CC(C)C3)o2)c1 (stereo unspecified)
[1]
  growth inhibition: -6.77%
[2]
  growth inhibition: -0.75%
[3]
  viability increase: -3.25%
[4]
  viability: 98%
[5]
  viability: 90.5%
[6]
  inhibition: 0.535%
[7]
  RAM network inhibition: 0.7%

## CC1(C)CC(N2CCN(c3ccccc3)CC2)=CC(=[N+]2CCCC2)C1
[1]
  growth inhibition: -2.24%
[2]
  growth inhibition: -20.8%
[3]
  viability increase: -3.22%
[4]
  viability: 18.1% (active)
[5]
  viability: 18.4% (active)
[6]
  inhibition: 1.37%
[7]
  RAM network inhibition: 0.52%

## N=c1n(CCO)c2ccccc2n1CCOc1ccc(Cl)cc1Cl
[1]
  growth inhibition: -0.15%
[2]
  growth inhibition: 4.96%
[3]
  viability increase: -8.35%
[4]
  viability: 1.5% (active)
[5]
  viability: 1.54% (active)
[6]
  inhibition: 1%
[7]
  RAM network inhibition: 0.72%

## Cc1c(C)n(CC(O)CN2CCCCCC2)c2ccccc12 (stereo unspecified)
[1]
  growth inhibition: -14.9%
[2]
  growth inhibition: -19.6%
[3]
  viability increase: -4.25%
[4]
  viability: 79.6%
[5]
  viability: 81%
[6]
  inhibition: 2.44%
[7]
  RAM network inhibition: 1.09%

## CCOc1cc2[nH]c(=O)n(Cc3ccc(C(=O)NCCOC)cc3)c(=O)c2cc1OCC
[1]
  growth inhibition: -16.2%
[2]
  growth inhibition: -6.54%
[3]
  viability increase: -1.54%
[4]
  viability: 97.8%
[5]
  viability: 95.2%
[6]
  inhibition: 0.03%
[7]
  RAM network inhibition: 6.22%

## N#CC1=C(N)SC(N)=C(C#N)C1C1CC=CCC1 (stereo unspecified)
[1]
  growth inhibition: -18.9%
[2]
  growth inhibition: -10.4%
[3]
  viability increase: -0.79%
[4]
  viability: 108%
[5]
  viability: 97.5%
[6]
  inhibition: 2.11%
[7]
  RAM network inhibition: 0.74%
